Calls of active or inactive are those of the source. The rule behind the calls is not given here.
How the values were obtained:
[1] = test system: Mus musculus; experiment: Antialzheimer activity in 5XFAD mouse assessed as appearance of CAA in […] cortex at 600 ppm administered as rodent chow starting from 1.5 months and measured after 5 months by immunolabeling based confocal microscopic analysis; type: functional, organism-based; settings: route po, time 3.5 months
In short: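 5xFAD mice fed PLX3397 at 600 ppm in AIN-76A chow from 1.5 to 5 months of age; brain sections stained with Thio-S and immunolabeled for IBA1, imaged by confocal microscopy for vascular Thio-S deposits.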

[2] = test system: Mus musculus; experiment: Antialzheimer activity in wildtype mouse assessed as number of Iba positive cells per FOV in somatosensory cortex at 1200 ppm administered as rodent chow starting from 1.5 months and measured after 4 months (reference value: 304 to 351); type: functional; settings: route po, time 2.5 months, 1825 h
[3] = biological target: Rhodopsin kinase GRK7 (Homo sapiens, UniProt Q8WTQ7); experiment: Inhibition of GRK7 (unknown origin)
Chain of Rhodopsin kinase GRK7 (Q8WTQ7 whole entry): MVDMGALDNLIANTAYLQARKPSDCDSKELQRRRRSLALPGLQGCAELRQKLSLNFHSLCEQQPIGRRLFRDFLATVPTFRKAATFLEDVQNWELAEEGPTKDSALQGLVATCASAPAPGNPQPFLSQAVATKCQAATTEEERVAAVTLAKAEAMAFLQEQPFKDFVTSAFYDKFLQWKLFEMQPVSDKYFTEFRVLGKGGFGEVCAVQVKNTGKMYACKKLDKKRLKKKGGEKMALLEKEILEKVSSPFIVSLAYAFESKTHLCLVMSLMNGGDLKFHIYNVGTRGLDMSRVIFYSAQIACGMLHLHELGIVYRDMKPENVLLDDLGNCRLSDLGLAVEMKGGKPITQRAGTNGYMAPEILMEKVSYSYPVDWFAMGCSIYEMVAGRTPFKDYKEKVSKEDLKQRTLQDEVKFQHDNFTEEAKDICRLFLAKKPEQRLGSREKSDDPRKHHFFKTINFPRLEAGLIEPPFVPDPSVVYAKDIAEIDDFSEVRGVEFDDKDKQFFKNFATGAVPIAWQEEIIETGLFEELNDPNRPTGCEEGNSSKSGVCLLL

[4] = test system: Mus musculus; experiment: Prevention of immune pathway related gene upregulation in 5XFAD mouse hippocampus assessed as percent change in Reads Per kilo base per Million mapped reads at 1200 ppm administered as rodent chow starting from 1.5 months and measured after 7 months by GO enrichment analysis; type: functional, tissue-based; settings: route po, time 5.5 months
[5] = AUC (0 to 24 hrs) in 5XFAD mouse plasma at 1200 ppm administered as rodent chow for 180 days; type: ADME, cell-free; settings: route po, time 180 day
[6] = biological target: Protein kinase C theta type (Homo sapiens, UniProt Q04759); experiment: Inhibition of PRKCQ (unknown origin)
Chain of Protein kinase C theta type (Q04759 whole entry): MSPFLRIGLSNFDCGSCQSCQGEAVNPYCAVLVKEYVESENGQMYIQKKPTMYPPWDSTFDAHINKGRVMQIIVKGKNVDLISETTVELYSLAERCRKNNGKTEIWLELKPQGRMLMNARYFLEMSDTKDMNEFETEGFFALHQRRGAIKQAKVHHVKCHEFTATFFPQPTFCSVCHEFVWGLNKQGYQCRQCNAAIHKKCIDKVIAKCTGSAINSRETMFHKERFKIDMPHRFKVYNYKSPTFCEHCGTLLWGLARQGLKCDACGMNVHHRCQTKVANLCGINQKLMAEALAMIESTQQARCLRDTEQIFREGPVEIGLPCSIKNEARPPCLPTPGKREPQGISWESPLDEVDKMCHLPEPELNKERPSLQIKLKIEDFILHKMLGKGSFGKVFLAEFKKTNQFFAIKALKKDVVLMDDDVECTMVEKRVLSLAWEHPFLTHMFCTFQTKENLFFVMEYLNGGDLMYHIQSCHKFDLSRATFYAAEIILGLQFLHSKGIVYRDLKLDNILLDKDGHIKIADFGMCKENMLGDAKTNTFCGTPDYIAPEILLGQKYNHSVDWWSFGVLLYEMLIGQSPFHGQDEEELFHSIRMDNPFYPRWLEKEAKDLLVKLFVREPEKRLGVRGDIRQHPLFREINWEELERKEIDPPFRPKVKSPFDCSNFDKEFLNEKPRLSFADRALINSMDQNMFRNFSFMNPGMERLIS

[7] = Effect on Cst7 gene expression in 5XFAD mouse hippocampus at 1200 ppm administered as rodent chow starting from 1.5 months and measured after 7 months by RNA-Seq analysis (reference value: 14.615 to 34.909 RPKM); type: functional; settings: route po, time 5.5 months, 4015 h
[8] = Effect on Hexb gene expression in 5XFAD mouse cortex at 1200 ppm administered as rodent chow starting from 1.5 months and measured after 7 months by RNA-Seq analysis (reference value: 70.260 to 103.252 RPKM); type: functional; settings: route po, time 5.5 months, 4015 h
[9] = Effect on Cst7 gene expression in wild type mouse cortex at 1200 ppm administered as rodent chow starting from 1.5 months and measured after 7 months by RNA-Seq analysis (reference value: 0.102 to 0.891 RPKM); type: functional; settings: route po, time 5.5 months, 4015 h
[10] = biological target: T1, Macrophage colony-stimulating factor 1 receptor (Mus musculus) (UniProt P09581); experiment: In vivo inhibition of CSF1R in wildtype mouse assessed as iron reactivity by measuring hemosiderin intensity of prussian blue staining in […] cortex at 1200 ppm administered as rodent chow starting from 1.5 months and measured after 7 months by confocal microscopic analysis (reference value: 0.059 to 2.835 a.u.); type: functional; settings: route po, time 5.5 months
T1 sequence (whole entry): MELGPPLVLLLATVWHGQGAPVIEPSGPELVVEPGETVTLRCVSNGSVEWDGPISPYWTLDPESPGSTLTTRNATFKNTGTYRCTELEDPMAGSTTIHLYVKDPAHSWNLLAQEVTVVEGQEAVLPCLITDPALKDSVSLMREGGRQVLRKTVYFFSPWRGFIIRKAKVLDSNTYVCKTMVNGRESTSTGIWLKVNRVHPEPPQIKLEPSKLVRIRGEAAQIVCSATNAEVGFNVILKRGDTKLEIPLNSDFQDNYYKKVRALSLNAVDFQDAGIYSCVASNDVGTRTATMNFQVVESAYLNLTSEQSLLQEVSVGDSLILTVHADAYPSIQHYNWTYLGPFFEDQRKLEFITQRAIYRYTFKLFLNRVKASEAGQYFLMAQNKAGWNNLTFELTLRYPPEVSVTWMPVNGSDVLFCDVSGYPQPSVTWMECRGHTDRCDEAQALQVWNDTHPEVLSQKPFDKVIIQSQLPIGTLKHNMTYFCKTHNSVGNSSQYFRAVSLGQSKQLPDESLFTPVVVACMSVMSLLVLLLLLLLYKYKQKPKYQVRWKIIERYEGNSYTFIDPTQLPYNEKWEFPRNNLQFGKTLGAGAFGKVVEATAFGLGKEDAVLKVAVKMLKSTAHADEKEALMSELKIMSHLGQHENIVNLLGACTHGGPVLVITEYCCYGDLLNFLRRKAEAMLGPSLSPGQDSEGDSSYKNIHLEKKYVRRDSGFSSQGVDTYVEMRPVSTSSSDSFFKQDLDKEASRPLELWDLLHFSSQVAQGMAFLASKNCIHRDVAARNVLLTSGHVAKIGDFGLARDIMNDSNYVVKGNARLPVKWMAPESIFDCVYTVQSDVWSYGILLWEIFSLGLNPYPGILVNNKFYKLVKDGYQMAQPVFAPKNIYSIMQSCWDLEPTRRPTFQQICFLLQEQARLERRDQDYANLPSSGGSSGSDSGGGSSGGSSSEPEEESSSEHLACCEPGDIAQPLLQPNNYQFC
In short: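 Wild-type or 5xFAD mice fed PLX5622 (1200 ppm) in AIN-76A chow from 1.5 months of age, examined in 4- and 7-month-old cohorts. Brain sections stained with a Prussian blue kit per kit instructions to detect iron deposits (microbleeds).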

[11] = biological target: Phosphatidylinositol 4,5-bisphosphate 3-kinase catalytic subunit gamma isoform (Homo sapiens, UniProt P48736); experiment: Inhibition of PIK3CG (unknown origin)
Chain of Phosphatidylinositol 4,5-bisphosphate 3-kinase catalytic subunit gamma isoform (P48736 whole entry, canonical isoform): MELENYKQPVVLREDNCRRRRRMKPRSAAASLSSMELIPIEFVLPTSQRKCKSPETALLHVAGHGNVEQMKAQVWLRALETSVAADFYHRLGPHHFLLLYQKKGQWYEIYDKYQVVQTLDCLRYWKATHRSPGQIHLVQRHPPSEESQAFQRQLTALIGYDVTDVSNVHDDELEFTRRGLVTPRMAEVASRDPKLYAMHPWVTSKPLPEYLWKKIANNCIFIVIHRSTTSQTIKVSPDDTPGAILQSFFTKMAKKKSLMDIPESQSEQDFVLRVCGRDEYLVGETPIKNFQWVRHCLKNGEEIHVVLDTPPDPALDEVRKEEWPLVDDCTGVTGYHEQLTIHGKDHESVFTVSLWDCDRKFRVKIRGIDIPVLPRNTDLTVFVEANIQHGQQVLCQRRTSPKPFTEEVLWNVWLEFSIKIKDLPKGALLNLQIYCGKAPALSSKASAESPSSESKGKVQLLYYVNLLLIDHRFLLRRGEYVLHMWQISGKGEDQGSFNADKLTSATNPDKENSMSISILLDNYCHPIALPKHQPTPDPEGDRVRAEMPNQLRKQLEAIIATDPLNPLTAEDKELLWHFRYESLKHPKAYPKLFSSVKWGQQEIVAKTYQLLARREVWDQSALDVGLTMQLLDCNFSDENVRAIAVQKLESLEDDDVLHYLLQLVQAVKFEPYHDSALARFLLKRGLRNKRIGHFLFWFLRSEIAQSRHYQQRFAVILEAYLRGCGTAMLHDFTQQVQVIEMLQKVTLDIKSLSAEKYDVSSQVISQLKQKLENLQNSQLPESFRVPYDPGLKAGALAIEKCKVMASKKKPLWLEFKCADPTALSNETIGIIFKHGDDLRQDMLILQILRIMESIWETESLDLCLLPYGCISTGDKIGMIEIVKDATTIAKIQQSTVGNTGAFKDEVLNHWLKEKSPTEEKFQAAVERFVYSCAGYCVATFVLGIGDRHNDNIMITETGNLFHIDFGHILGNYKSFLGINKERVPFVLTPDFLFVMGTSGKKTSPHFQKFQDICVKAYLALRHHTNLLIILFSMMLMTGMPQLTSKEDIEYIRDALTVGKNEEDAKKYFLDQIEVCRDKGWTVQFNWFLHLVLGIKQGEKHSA

[12] = biological target: Serine/threonine-protein kinase mTOR (Homo sapiens, UniProt P42345); experiment: Inhibition of FRAP1 (unknown origin)
[13] = Effect on Csf1r RPKM gene expression in wild type mouse hippocampus at 1200 ppm administered as rodent chow starting from 1.5 months and measured after 7 months by RNA-Seq analysis (reference value: 18.240 to 20.004 RPKM); type: functional; settings: route po, time 5.5 months, 4015 h
[14] = biological target: Serine/threonine-protein kinase N1 (Homo sapiens, UniProt Q16512); experiment: Inhibition of PKN1 (unknown origin)
Chain of Serine/threonine-protein kinase N1 (Q16512 whole entry): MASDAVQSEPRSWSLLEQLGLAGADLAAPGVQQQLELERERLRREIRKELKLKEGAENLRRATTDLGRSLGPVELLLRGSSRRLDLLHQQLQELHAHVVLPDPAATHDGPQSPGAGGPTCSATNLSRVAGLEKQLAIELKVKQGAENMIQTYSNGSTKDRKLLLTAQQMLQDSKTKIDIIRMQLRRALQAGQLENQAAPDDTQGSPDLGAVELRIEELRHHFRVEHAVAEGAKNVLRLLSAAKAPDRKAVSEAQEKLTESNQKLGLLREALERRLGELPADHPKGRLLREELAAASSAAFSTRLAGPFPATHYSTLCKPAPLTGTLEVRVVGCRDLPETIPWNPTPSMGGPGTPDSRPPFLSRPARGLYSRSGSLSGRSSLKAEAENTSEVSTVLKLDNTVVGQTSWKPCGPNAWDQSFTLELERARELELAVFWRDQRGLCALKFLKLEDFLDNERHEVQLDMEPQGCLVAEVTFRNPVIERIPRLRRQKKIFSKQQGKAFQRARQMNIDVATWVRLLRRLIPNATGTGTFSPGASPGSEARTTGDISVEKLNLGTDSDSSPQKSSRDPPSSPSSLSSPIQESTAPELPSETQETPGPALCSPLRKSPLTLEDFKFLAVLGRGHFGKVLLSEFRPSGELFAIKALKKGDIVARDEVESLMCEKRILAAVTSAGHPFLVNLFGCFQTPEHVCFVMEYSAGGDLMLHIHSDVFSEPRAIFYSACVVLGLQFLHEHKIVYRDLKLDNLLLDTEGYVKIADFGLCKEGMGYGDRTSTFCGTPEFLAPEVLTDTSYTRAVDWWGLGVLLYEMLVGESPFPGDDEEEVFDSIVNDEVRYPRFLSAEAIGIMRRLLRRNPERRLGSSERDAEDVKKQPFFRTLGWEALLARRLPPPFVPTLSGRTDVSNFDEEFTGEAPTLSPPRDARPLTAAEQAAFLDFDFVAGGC

[15] = AUC (0 to 24 hrs) in mouse brain at 300 ppm administered as rodent chow for 14 days; type: ADME, tissue-based; settings: route po, time 14 day
[16] = test system: Mus musculus; experiment: Antialzheimer activity in 5XFAD mouse assessed as amyloidbeta38 level in detergent soluble cortex fraction measured per microgram protein at 1200 ppm administered as rodent chow starting from 1.5 months and measured after 7 months by ELISA (reference value: 0 to 0.014 pg); type: functional; settings: route po, time 5.5 months, 4015 h
In short: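 PLX5622 at 1200 ppm in chow given to 5xFAD mice from 1.5 months to 4 or 7 months of age; cortex and thalamus homogenized in TPER (detergent-soluble), pellets re-homogenized in 70% formic acid and spun 100,000 g, 1 h, 4 °C (insoluble); protein by Bradford/Lowry; Aβ species measured by Meso Scale electrochemiluminescence immunoassay, normalized to protein; n = 7–8 per group at 7 months.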

[17] = Effect on Spi1 gene expression in 5XFAD mouse cortex at 1200 ppm administered as rodent chow starting from 1.5 months and measured after 7 months by RNA-Seq analysis (reference value: 1.689 to 2.928 RPKM); type: functional; settings: route po, time 5.5 months, 4015 h
[18] = biological target: T1, Macrophage colony-stimulating factor 1 receptor (Mus musculus); experiment: In vivo inhibition of CSF1R in wildtype mouse assessed as number of GFAP positive cells per FOV at 1200 ppm administered as rodent chow starting from 1.5 months and measured after 4 months by immunolabeling based confocal microscopic analysis (reference value: 1 to 7); type: functional; settings: route po, time 2.5 months

| Compound | Activity [1] | Activity [2] | IC50 [3] | Activity [4] | AUC at 4320 h [5] | IC50 [6] | Activity [7] | Activity [8] | Activity [9] | Flu intensity [10] | IC50 [11] | IC50 [12] | Activity [13] | IC50 [14] | AUC at 336 h [15] | Activity [16] | Activity [17] | Activity [18] |
| --- | --- | --- | --- | --- | --- | --- | --- | --- | --- | --- | --- | --- | --- | --- | --- | --- | --- | --- |
| FC(F)(F)c1ccc(CNc2ccc(Cc3c[nH]c4ncc(Cl)cc34)cn2)cn1 [PEXIDARTINIB] | Active |  |  |  |  |  |  |  |  |  |  |  |  |  |  |  |  |  |
| COc1ncc(F)cc1CNc1ccc(Cc2c[nH]c3ncc(C)cc23)c(F)n1 [PLX-5622] |  | 0 | > 1000 nM | Active | 218 µg·h/mL | > 1000 nM | 2.289 RPKM | 11.641 RPKM | 0 RPKM | 0.747 a.u. | > 1000 nM | > 1000 nM | 0.238 RPKM | > 1000 nM | 23.1 µg·h/mL | 0 pg | 0.13 RPKM | 4 |
